In ChEMBL document CHEMBL5357028, “Acetogenins from the Stem of Uvaria rufa and Their Cytotoxic Activity” (J Nat Prod, 2024) one finds IC50 and Activity data, which are given here for 13 compounds.

By IC50 is commonly meant the concentration needed to halve the response being measured.

The subject of one assay is OVCAR-3. Kind of assay: Cytotoxicity against human OVCAR-3 cells assessed as reduction in cell viability measured after 72 hrs by MTS assay. The format is functional, cell-based. To be noted: OVCAR-3, 72 h. In a few lines:
(§1)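 Cells exposed to test substance for 72 h. Viability read by MTS-based absorbance assay (CellTiter 96 AQueous One Solution) relative to DMSO solvent control. Paclitaxel served as positive control.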
In general terms: Formazan colour is commonly taken as a measure of viable cells.

A further assay has as its system MDA-MB-435. Description: Cytotoxicity against human MDAMB-435 cells assessed as reduction in cell viability measured after 72 hrs by MTS assay. Type of assay: functional, cell-based. The conditions noted are these: MDA-MB-435, 72 h. In a few lines:
as §1

The subject of a further assay is HCT-116. Description: Cytotoxicity against human HCT-116 cells assessed as reduction in cell viability measured after 72 hrs by MTT assay. Type of assay: functional, cell-based. To be noted: HCT-116, 72 h. Summed up:
(§2)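 Cells grown at 37°C, 5% CO₂ (22Rv1 in RPMI 1640, HCT 116 in McCoy's; 10% FBS, penicillin/streptomycin). Trypsinized, 5000 cells/well seeded, 24 h attachment. DMSO stocks diluted in medium to final 100, 20, 4, 0.8, 0.16 and 0.032 μM; 0.5% DMSO vehicle control. After 72 h, MTT 0.5 mg/mL final for 3 h; formazan dissolved in DMSO, A570. Viability relative to DMSO control; duplicates, three independent experiments; IC50 calculated.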

The test system of another assay is CWR22R. Kind of assay: Cytotoxicity against human 22Rv1 cells assessed as reduction in cell viability measured after 72 hrs by MTT assay. The format is functional, cell-based. The conditions noted are these: 22Rv1, 72 h. Summed up: as §2
The subject of assay [1] is Mycobacterium tuberculosis. Kind of assay: Antitubercular activity against Mycobacterium tuberculosis H37Rv assessed as inhibition of bacterial growth upto 100 ug/ml. The conditions noted are these: dose <= 100.0 µg/ml. Type of assay: functional, organism-based.

Counter-ions that a name gives are not always drawn. Calls of active or inactive are those of the source. The calls are words filed in the database; no cut-off is given here. Bounds are passed on as bounds.

Consider `CCCCCC[C@H](O)CCC[C@H](O)[C@H]1CC[C@H]([C@H]2CC[C@H]([C@H](O)CCCCCCCCCCCCC3=C[C@H](C)OC3=O)O2)O1` [SQUAMOCIN], for which the IC50 in the assay with OVCAR-3 turned out to be 4.5 µM; in the assay on MDA-MB-435, 4.6 µM; in the assay on HCT-116 it was 1.2 µM; in the assay on CWR22R, 6.4 µM.

`CCCCCC[C@H](O)CCC[C@H](O)[C@H]1CC[C@H]([C@H]2CC[C@H]([C@H](O)CCCCCCCCC[C@@H](O)CCC3=C[C@H](C)OC3=O)O2)O1`: the 50% inhibitory concentration (IC50) with OVCAR-3 was 4.5 µM; in the assay with MDA-MB-435, 4.4 µM; with HCT-116 it was 1.8 µM; in the assay with CWR22R, 8.2 µM.

In the case of `CCCCCCCCCC[C@@H](O)[C@H]1CC[C@H]([C@H]2CC[C@H]([C@H](O)CCCCCCCCC[C@H](O)CCC3=C[C@H](C)OC3=O)O2)O1` [UVARIGRANDIN A], the IC50 with OVCAR-3 was 4.6 µM; in the assay with MDA-MB-435 it was 4.1 µM; in the assay on HCT-116, 5.5 µM; with CWR22R it was 7 µM.

On to `CCCCCCCCCC[C@@H](O)[C@H]1CC[C@H]([C@H]2CC[C@H]([C@H](O)CCCCCCCCCCCCC3=C[C@H](C)OC3=O)O2)O1` [ISODESAACETYLUVARICIN], for which the half-inhibitory concentration (IC50) with OVCAR-3 was more than 10 µM; in the assay on MDA-MB-435 it was 4.1 µM; with HCT-116, 2.8 µM; with CWR22R, 7.8 µM.

In the case of `CCCCCC[C@H](O)CCC[C@H](O)[C@H]1CC[C@H]([C@H]2CC[C@H]([C@H](O)CCCCCCCCCCCCCCC3=C[C@H](C)OC3=O)O2)O1`, the IC50 in the assay on OVCAR-3 was determined as 4.4 µM; in the assay on MDA-MB-435, 4.5 µM; with HCT-116, 1.2 µM; in the assay on CWR22R it was 5.6 µM.

For `COc1cc([C@@H]2c3cc4c(cc3[C@@H](O[C@@H]3O[C@@H]5CO[C@@H](C)O[C@H]5[C@H](O)[C@H]3O)[C@H]3COC(=O)[C@H]23)OCO4)cc(OC)c1O` [ETOPOSIDE], the IC50 is 1.8 µM in the assay on HCT-116 and 2.3 µM in the assay on CWR22R.

Regarding `CC(=O)O[C@H]1C(=O)[C@@]2(C)[C@H]([C@H](OC(=O)c3ccccc3)[C@]3(O)C[C@H](OC(=O)[C@H](O)[C@@H](NC(=O)c4ccccc4)c4ccccc4)C(C)=C1C3(C)C)[C@]1(OC(C)=O)CO[C@@H]1C[C@@H]2O` [PACLITAXEL], the concentration for half-maximal inhibition (IC50) in the assay with OVCAR-3 came to 0.0056 µM; with MDA-MB-435 it was 0.0026 µM.

Take `CCCCCCCCCC[C@H](O)[C@H]1CC[C@H]([C@H]2CC[C@H]([C@H](O)CCCCCCCC[C@H](O)[C@H](O)CCC3=C[C@H](C)OC3=O)O2)O1`: the IC50 in the assay with OVCAR-3 was more than 10 µM; with MDA-MB-435 it was 4.6 µM; in the assay with HCT-116, 15 µM; in the assay with CWR22R, 8.3 µM.

In the case of `CCCCCCCCCC[C@H](O)[C@H]1CC[C@H]([C@H]2CC[C@H]([C@H](O)CCCCCCCC[C@H](O)CCCC3=C[C@H](C)OC3=O)O2)O1`, the IC50 was 10 µM in the assay with HCT-116 and 12.5 µM with CWR22R.

As to `CCCCCCCCCC[C@H](O)[C@H]1CC[C@H]([C@H]2CC[C@H]([C@H](O)CCCCCCCCCCCCC3=C[C@H](C)OC3=O)O2)O1` [BULLANIN], the half-inhibitory concentration (IC50) is more than 10 µM with OVCAR-3, 5.3 µM in the assay on MDA-MB-435, 29.1 µM in the assay on HCT-116 and 16.5 µM in the assay with CWR22R.

As to `CC[C@]1(O)C[C@@H]2CN(CCc3c([nH]c4ccccc34)[C@@](C(=O)OC)(c3cc4c(cc3OC)N(C)[C@H]3[C@@](O)(C(=O)OC)[C@H](OC(C)=O)[C@]5(CC)C=CCN6CC[C@]43[C@@H]65)C2)C1` [VINBLASTINE SULFATE], the IC50 in the assay on HCT-116 and in the assay with CWR22R was 0.001 µM in each case.

Take `CCCCCCCCCC[C@@H](O)[C@H]1CC[C@H]([C@H]2CC[C@H]([C@H](O)CCCCCCCC[C@H](O)[C@H](O)CCC3=C[C@H](C)OC3=O)O2)O1`: the IC50 in the assay with OVCAR-3 came out at 3.7 µM; in the assay with MDA-MB-435, 4.4 µM; in the assay with HCT-116, 2.7 µM; in the assay with CWR22R it was 5.5 µM.

Consider `CCCCCCCCCC[C@@H](O)[C@H]1CC[C@H]([C@H]2CC[C@H]([C@H](O)CCCCCCCCC[C@@H](O)CCC3=C[C@H](C)OC3=O)O2)O1`, for which the IC50 in the assay with OVCAR-3 amounted to 3.5 µM; with MDA-MB-435 it was 4.6 µM; in the assay with HCT-116 it was 9.2 µM; with CWR22R it was 17.5 µM. Further, the outcome in assay [1] was inactive.
